Experimental data collected from several papers.
Protocols differ between the studies behind these lines.
MET Y1235D: Hepatocyte growth factor receptor (MET, Homo sapiens, UniProt P08581, Y1235D)
MET: Hepatocyte growth factor receptor (MET, Homo sapiens, UniProt P08581)
MET M1250T: Hepatocyte growth factor receptor (MET, Homo sapiens, UniProt P08581, M1250T)

COc1ccnn2ncc(-c3ccnc(N(C)C)n3)c12  remaining binding (MET Y1235D; binding; 1 µM): 94%
CCS(=O)(=O)c1cc2cc(C[C@@](O)(CC(C)(C)c3ccc(F)cc3C(N)=O)C(F)(F)F)[nH]c2cn1  remaining binding (MET; cell-free assay; competition with immobilised ligand; 1 µM): 100%
CN(c1nccc(-c2cnn3ncccc23)n1)C1CC1  remaining binding (MET M1250T; binding; 1 µM): 100%
CNC(=O)[C@@H]1CC[C@@H](n2c(-c3ccc4cnccc4c3)nc3ccc(C(=O)NCc4cccc(C(N)=O)c4)cc32)C1  remaining binding (MET; binding; competition with immobilised ligand; 1 µM): 98%
O=C(c1ccc(Nc2nccc(-c3cc4ccccc4s3)n2)cc1)N1CCC(N2CCCC2)CC1  remaining binding (MET M1250T; binding; competition with immobilised ligand; 1 µM): 68%
CC1CCCN1c1nccc(-c2cnn3ncccc23)n1 (stereo not drawn)  remaining binding (MET; binding; 1 µM): 96%
COC(=O)Nc1nc2ccc(C(=O)c3ccccc3)cc2[nH]1  remaining binding (MET; cell-free assay; competition with immobilised ligand; 10 µM): 32%
CCN1CCN(Cc2ccc(C(=O)Nc3ccc(C)c(Oc4ccc5c(c4)CC(=O)N5)c3)cc2C(F)(F)F)CC1  remaining binding (MET M1250T; binding; competition with immobilised ligand; 1 µM): 100%
COc1ncc2cc3ccccc3nc2c1C#N  remaining binding (MET; cell-free assay; competition with immobilised ligand; 5 µM): 91%
O=C(NCCCN1CCOCC1)c1ccc(Nc2ncc(Cl)c(-c3ccc(Cl)s3)n2)cc1  remaining binding (MET; binding; competition with immobilised ligand; 1 µM): 37%
CN(C(=O)c1ccccc1)c1cc(N(C)c2ccc3c(c2)CCc2ccc(C(=O)NCCN4CCOCC4)cc2C3=O)ccc1F  remaining binding (MET Y1235D; cell-free assay; competition with immobilised ligand; 1 µM): 85%
O=C(NCCCN1CCOCC1)c1ccc(Nc2nccc(-c3cc4ccccc4s3)n2)cc1  remaining binding (MET M1250T; binding; competition with immobilised ligand; 1 µM): 69%
O=C(Nc1c[nH]nc1C(=O)NC1CCNCC1)c1cc(F)cc(F)c1  remaining binding (MET Y1235D; binding; competition with immobilised ligand; 1 µM): 100%
O=C(c1ccc(Nc2ncc(Cl)c(-c3cc4ccccc4s3)n2)cc1)N1CCC(N2CCCC2)CC1  remaining binding (MET Y1235D; binding; competition with immobilised ligand; 1 µM): 44%
CN(C)C(=O)Cn1cc(-c2nc([C@@](C)(c3ccc(-c4cnc(N)nc4)cc3)C3CC3)no2)cn1  remaining binding (MET Y1235D; cell-free assay; competition with immobilised ligand; 1 µM): 96%
O=C(c1ccc(Nc2ncc(Cl)c(-c3ccc(Cl)s3)n2)cc1)N1CCC(N2CCCC2)CC1  remaining binding (MET; binding; competition with immobilised ligand; 1 µM): 6.9%
CN(C)c1nccc(-c2cnc3ncccn23)n1  remaining binding (MET Y1235D; binding; 1 µM): 76%
CN(C)C(=O)Cn1cc(-c2nc(C3(c4ccc(-c5cnc(N)nc5)cc4)CC3)no2)cn1  remaining binding (MET Y1235D; cell-free assay; competition with immobilised ligand; 1 µM): 98%
O=C(NCC1CCOCC1)c1n[nH]cc1NC(=O)c1c(F)cccc1F  remaining binding (MET M1250T; binding; competition with immobilised ligand; 1 µM): 90%
O=C(NCCCC1CCCCC1)c1ccc(CNC(=O)c2cnn(-c3ccccc3)c2C(F)(F)F)cc1  remaining binding (MET Y1235D; cell-free assay; competition with immobilised ligand; 0.1 µM): 100%
CN(C)c1nccc(-c2cnn3ncccc23)n1  remaining binding (MET; binding; 1 µM): 89%
COc1cnc(Nc2cccc(S(N)(=O)=O)c2)nc1N1CCN(c2ccccc2)C(=O)C1  remaining binding (MET M1250T; binding; competition with immobilised ligand; 1 µM): 98%
N[C@@H]1CCN(c2nccc(-c3cnn4ncccc34)n2)C1  remaining binding (MET M1250T; binding; 1 µM): 100%
Cc1cnc(Nc2ccc(C(=O)N3CCC(N4CCCC4)CC3)cc2)nc1-c1cc2ccccc2s1  remaining binding (MET Y1235D; binding; competition with immobilised ligand; 1 µM): 72%
CN1CCN(c2ccc(Nc3nccc(-c4cccc([N+](=O)[O-])c4)n3)cc2C(F)(F)F)CC1  remaining binding (MET Y1235D; binding; 10 µM): 27%
CCCCN(CCCC)C(=O)CN1C[C@H](c2cc(OC)c3c(c2)OCO3)[C@@H](C(=O)O)[C@@H]1CC(C)(C)CCC  remaining binding (MET Y1235D; cell-free assay; competition with immobilised ligand; 1 µM): 100%
COc1cnc(Nc2cccc(S(N)(=O)=O)c2)nc1N1CCN(c2ccccc2)CC1  remaining binding (MET M1250T; binding; competition with immobilised ligand; 1 µM): 74%
C[C@H]1CCN(c2nccc(-c3cnn4ncccc34)n2)C1  remaining binding (MET Y1235D; binding; 1 µM): 100%
O=C1CCc2cc(Nc3cc(OC4CCOCC4)c([N+](=O)[O-])cc3Cl)ccc2N1  remaining binding (MET Y1235D; cell-free assay; competition with immobilised ligand; 1 µM): 100%
Nc1ncc2c(n1)-c1c([nH]c3ccc(C#CC4CC4)cc13)CCCC2  remaining binding (MET; binding; competition with immobilised ligand; 1 µM): 100%
CC(C)(C)c1ccc(-c2nc(CBr)nn2-c2cccc(O)c2)cc1  remaining binding (MET; cell-free assay; competition with immobilised ligand; 10 µM): 83%
CC(=O)N1CCC(c2ccc(C(=O)NC3=NCCN3)cc2C(F)(F)F)CC1  remaining binding (MET M1250T; cell-free assay; competition with immobilised ligand; 1 µM): 84%
c1cncc(-c2cccc(Nc3nccc(NC4CCCCC4)n3)c2)c1  remaining binding (MET; binding; competition with immobilised ligand; 10 µM): 43%
